High-throughput results deposited in PubChem BioAssay by several laboratories.
An excerpt weighted towards active compounds, which were near 2.5% of everything screened.
UHRF1 binding – UHRF1 methylated DNA binding inhibitors, primary screen, counter-screen for MBD2 inhibitor project, biochemical, TR-FRET, human UHRF1, single concentration; E3 ubiquitin-protein ligase UHRF1 (Homo sapiens), Q96T88; 370,000 tested, 0.75% active; inhibition, % at 4.4 µM; UHRF1 binding to methylated oligo; AID 687016, 2013;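 note: UHRF1 SRA domain binding a hemimethylated CpG hairpin DNA probe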
DNMT1 block – human DNMT1 methyltransferase inhibitors, primary screen, biochemical, molecular beacon, fluorescence, HinP1I cleavage, uHTS. DNA (cytosine-5)-methyltransferase 1 (Homo sapiens), P26358. inhibition (reported as % activation of signal), % at 10 µM. 360,000 tested, 0.83% active; in the data active = inhibition above about 50%
DSG3 Ab inh – inhibitors of pemphigus antibody binding to DSG3, primary screen, biochemical, bead-based, flow cytometry, scFv-GFP | Desmoglein-3 (Homo sapiens), P32926 | DSG3-coupled beads, scFv-anti-DSG3-GFP binding; hits give low values | binding (percent of control), % at 10 µM | 310,000 tested, 0.48% active;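 active = binding more than 3 SD below its plate's average and above zero; inconclusive = below that plate limit but binding exactly zero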;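 note: hits lower antibody fragment binding to DSG3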
SUMO1 PPI mod – modulators of SUMO1 protein-protein interactions, primary screen, biochemical, uHTS | inhibition, % at 20 µM | SUMO1 binding to a labelled peptide, TR-FRET, 1 h | 360,000 tested, 0.33% active; in the data active = inhibition above about 37%
Target sequence (P63165 whole entry, looked up): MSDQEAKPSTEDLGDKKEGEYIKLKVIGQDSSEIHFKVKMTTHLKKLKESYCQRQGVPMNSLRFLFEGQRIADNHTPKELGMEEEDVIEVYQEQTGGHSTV
NS3 helicase inh – inhibitors of HCV NS3 helicase, primary screen, biochemical, Cy5 molecular beacon fluorescence | Hepatitis C virus NS3 helicase | NS3 helicase DNA unwinding | inhibition, % at 10.9 µM | 290,000 tested, 0.56% active;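 active = inhibition above the mean of all tested compounds plus 3 SD, set per campaign, cut at about 35% in these data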
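Assay system – hepatitis C virus NS3 helicase domain fragment enzyme · Buffer or medium – MOPS pH 6.5, MgCl2, DTT, Tween20, BSA · Reagent – Cy5/quencher beacon DNA duplex and ATP to start · Compound – single 10.9 µM dose · Timing – 1 h at 25 °C · Technique – Cy5 beacon fluorescence read at start and 1 h · Measure – % inhibition of unwinding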
MBD2 DNA inh – inhibitors of MBD2 binding to methylated DNA, primary screen, biochemical, TR-FRET, DNA-binding domain, human; Methyl-CpG-binding domain protein 2 (Homo sapiens), Q9UBB5; MBD2 binding to methylated oligonucleotide; inhibition, % at 4.4 µM; 370,000 tested, 0.31% active; in the data active = inhibition above about 13%
Target sequence (Q9UBB5 whole entry, looked up, the tested form may be a part): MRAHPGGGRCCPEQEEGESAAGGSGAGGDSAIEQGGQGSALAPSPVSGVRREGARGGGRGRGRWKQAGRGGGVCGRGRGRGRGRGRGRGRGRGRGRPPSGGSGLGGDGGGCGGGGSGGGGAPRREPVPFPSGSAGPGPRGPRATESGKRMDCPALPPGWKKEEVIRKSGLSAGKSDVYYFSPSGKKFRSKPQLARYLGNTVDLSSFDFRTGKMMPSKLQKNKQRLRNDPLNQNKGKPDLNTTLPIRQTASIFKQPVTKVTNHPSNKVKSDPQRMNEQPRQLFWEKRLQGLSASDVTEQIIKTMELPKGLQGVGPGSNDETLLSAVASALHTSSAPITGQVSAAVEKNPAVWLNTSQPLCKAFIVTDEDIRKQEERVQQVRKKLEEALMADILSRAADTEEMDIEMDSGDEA
DNMT1 interf DR – spectral interference with molecular beacon fluorescence, dose response, artefact control for DNMT1 inhibitor project, biochemical, fluorescent molecular beacon; shares compounds with DNMT1 block; spectral interference counter-screen; IC50, µM; 200 tested, under 10 active; call rule not given here
DNMT1 confirm – DNMT1 methyltransferase inhibitor retest, confirmation, biochemical, molecular beacon, fluorescence, single concentration. inhibition, % at 10 µM. 2,300 tested, 8% active. DNMT1 molecular beacon HinP1I cleavage. shares compounds with DNMT1 block;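 active = average inhibition of at least 30% in the single-concentration confirmation test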
Beacon interf – counter-screen for DNMT1 inhibitors: spectral interference | shares compounds with DNMT1 block | AID 602387 | 2,300 tested, 1% active | DNMT1 molecular beacon spectral interference counterscreen, fluorescence 485/520 | activation (fluorescence interference), % at 10 µM;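 active = activation of at least 30% at 10 µM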;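 note: DNMT1 catalytic domain with a HinP1I cleavage step and a FAM/dabcyl DNA beacon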
UHRF1 DNA bind – UHRF1 methylated DNA binding inhibitors, counter-screen for MBD2 inhibitor project, biochemical, TR-FRET, human UHRF1; shares compounds with MBD2 DNA inh; UHRF1 binding to methylated oligonucleotide; inhibition, % at 4.4 µM; 1,000 tested, 25% active; AID 720530, 2013;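 note: UHRF1 SRA domain binding a labeled hemimethylated CpG hairpin DNA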
MBD2 confirm – inhibitors of MBD2 binding to methylated DNA, confirmation, biochemical, TR-FRET, DNA-binding domain, human; shares compounds with MBD2 DNA inh; TR-FRET MBD2-DBD binding to methylated oligonucleotide; inhibition, % at 4.4 µM; 1,000 tested, 26% active; AID 720531, 2013; in the data active = inhibition above about 14%
A number is an active result; - = inactive; ? = inconclusive; . = not tested or not shown. Cut-off read from the data, not from the text of the source, unless noted: active = inhibition above about 21%; inactive = the rest.

SMILES	UHRF1 binding	DNMT1 block	DSG3 Ab inh	SUMO1 PPI mod	NS3 helicase inh	MBD2 DNA inh	DNMT1 confirm	Beacon interf	UHRF1 DNA bind	MBD2 confirm	others
COCCCNC(=O)c1ccc2c(c1)NC(=O)C(C)(C)O2	-	.	.	.	.	-	.	.	.	.
COc1ccccc1N1CCN(S(=O)(=O)c2c(C)ccc3nsnc23)CC1	-	-	-	-	-	-	.	.	.	.
O=C1NC(=S)NC1=Cc1ccco1	60.6	53.2	78.5	-	.	21.1	-	-	-	-
O=C(O)c1cccc(-n2cccc2/C=C\[N+](=O)[O-])c1	58	62	-	-	-	17	-	-	26	-
O=C(O)CC(c1cccc2ccccc12)N1Cc2ccccc2C1=O (stereo not drawn)	-	-	-	-	-	-	.	.	.	.
COc1ccc(NC(=O)NC2(C(=O)N3CCOCC3)CCCCC2)cc1	-	54	-	-	-	-	-	-	.	.
CC(C)(CS(=O)(=O)[O-])NC(=O)CC[N+](C)(C)CCO	92	116	-	-	-	54	86	-	95	85	DNMT1 interf DR=-
CC[N+](CC)(CC)CCCCOc1ccc2c(c1)C(=O)c1cc(OCCCC[N+](CC)(CC)CC)ccc1-2	30.6	50.1	-	-	-	21.3	-	-	49.4	31.9
O=C(CCc1ccccc1)Nc1ccc(N2CCCCC2)cc1	-	-	-	-	-	-	.	.	.	.
C=C(C)C(=O)Nc1cccc(C2=NOC3(C2)C[C@@H](C(N)=O)N(C(=O)/C(C)=C/C)C3)c1 (stereo partly drawn)	89	110	89	98	.	38	101	-	91	69	DNMT1 interf DR=-
O=C(c1ccc(C#CC2(O)CCCCC2)cc1)N1CCN(Cc2ccccc2)CC1	-	-	-	-	-	-	.	.	.	.
O=C(OC12CCCN(C1)/C(=C/c1cccc(Cl)c1)C2)c1ccc(F)cc1 (stereo not drawn)	-	.	.	.	.	-	.	.	.	.
NC1=NC(=O)/C(=C\c2ccco2)S1	67.5	73.7	-	-	-	23.7	-	-	47.1	23.8
CC(=O)c1cccc(NC(=O)CC2S/C(=N/N=C3CCCCCC3)NC2=O)c1 (stereo not drawn)	-	-	-	-	-	-	.	.	.	.
C=C(C)C(=O)Nc1cccc(C2=NOC3(C2)C[C@@H](C(N)=O)N(C(=O)CC(c2ccccc2)c2ccccc2)C3)c1 (stereo partly drawn)	63	101	-	77	.	26	-	-	60	42
Cc1nn(Cc2ccc(Cl)cc2)c(C)c1NC(=O)CSc1nc2c(c(C(F)(F)F)n1)CCc1ccccc1-2	-	51.3	-	-	-	-	-	-	.	.
CCOc1ccc(-c2ccc(/C=C3/C(=N)N4C=CSC4=NC3=O)o2)c([N+](=O)[O-])c1	-	-	-	-	-	-	.	.	.	.
Cn1cc(Br)c(C(=O)NNC(=O)c2ccc(Cl)cc2)n1	-	-	-	-	-	-	.	.	.	.
CCN(CC)C(=O)CC(c1cc(OC)c(OC)c(OC)c1)c1c(OC)cc(OC)c2c(-c3ccccc3)cc(=O)oc12 (stereo not drawn)	-	84	-	-	.	-	-	-	.	.
O=C(Nc1ccc(F)cc1F)c1cc2ncc(Br)cn2n1	-	.	.	.	-	-	.	.	.	.
COc1cc(N)c(Cl)cc1C(=O)OCC(=O)N1CCCC1	-	-	-	-	-	-	.	.	.	.
COc1ccc(NC(=O)c2noc3c2CCC3)cc1	31.1	107.5	.	-	-	13.4	-	-	-	-
O=C(Nc1nccs1)[C@@H]1CCCN1S(=O)(=O)c1ccccc1F	-	-	-	-	.	-	.	.	.	.
C=C(C)C(=O)Nc1cccc(C2=NOC3(C2)C[C@@H](C(N)=O)N(C(=O)/C=C/C=C/C)C3)c1 (stereo partly drawn)	79	105	90	105	.	47	90	-	88	60	DNMT1 interf DR=-
C[C@@H]1CN([C@@H](C)CO)C(=O)CCCn2cc(nn2)CO[C@H]1CN(C)C(=O)Nc1ccc(N2CCN(C)CC2)cc1	-	.	.	.	.	-	.	.	.	.
SMILES	UHRF1 binding	DNMT1 block	DSG3 Ab inh	SUMO1 PPI mod	NS3 helicase inh	MBD2 DNA inh	DNMT1 confirm	Beacon interf	UHRF1 DNA bind	MBD2 confirm	others
O=C1CCCC(O)=C1N=Nc1ccc(C(=O)O)cc1	54	83	-	-	-	15	-	-	56	19
Cc1cccc(NC(=O)CNC(=O)c2cccc(-n3cccc3)c2)c1C	69	87	-	-	.	31	-	-	62	44
CCN(CC)CCCNc1nc2cc(OC)c(OC)cc2c2nc(-c3ccccc3)nn12	35.3	64.2	-	-	-	34.9	-	-	56.1	57.0	DNMT1 interf DR=-
C[C@H](NC(=O)c1nc[nH]c1C(=O)NCCCCCNC(=O)OC(C)(C)C)C(=O)OC(C)(C)C	-	-	-	-	-	-	.	.	.	.
CC(/C=C1\SC(=S)N(CCC(=O)Nc2cccc(C(=O)O)c2)C1=O)=C\c1ccccc1	-	80	-	-	-	-	-	-	.	.
Cc1ccc(NC(=O)c2cc(C)nc3ccccc23)cc1	-	-	-	-	-	-	.	.	.	.
Cc1[nH]c(=O)[nH]c(=O)c1S(=O)(=O)N1CCCC(C(=O)NCc2ccco2)C1 (stereo not drawn)	-	-	-	-	-	-	.	.	.	.
CN(C)CCCNCCCNC(=O)c1ccccn1	-	-	-	-	-	-	.	.	.	.
COc1ccc2c(Cl)c(C(=O)N/N=C/c3ccc4c(c3)OCO4)sc2c1	-	62	-	-	-	-	-	-	.	.
Cc1ccc(CN(C)C(=O)c2ccc(S(=O)(=O)N(C)c3ccccc3)cc2)o1	-	-	-	-	.	-	.	.	.	.
CC(C)c1ccc(N(CC(=O)N2CCOCC2)S(C)(=O)=O)cc1	-	-	-	-	-	-	.	.	.	.
